Screening results (PubChem BioAssay)
MITF act: activators of MITF-driven TRPM1 promoter reporter, primary screen, cell-based, SK-MEL-5, luciferase, single point. SK-MEL-5 TRPM1-promoter luciferase, 24 h; % of positive control, neutral wells = 0. activation, % at 12.5 µM. 300,000 tested, 0.75% active;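 active = mean activation of at least 80% with every replicate also reaching 80%; inconclusive = mean reaches 80% but some replicate falls short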;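 note: 0% = neutral control wells and 100% = parthenolide positive control wells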
Xi reactivation: activators of inactive X chromosome reactivation, primary screen, imaging, XiGFP fibroblasts, GFP high-content imaging, set 2; XiGFP mouse fibroblasts, % GFP-positive cells imaging, 3 d; cells co-treated with 5-aza-dC sensitizer; scaled so ellipticine positive control = 100%; 360,000 tested, 0.055% active; activation, % at 7.58 µM;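 active = mean normalized replicate activation at least 10% and every replicate at or above 10%; inconclusive = only one of the two criteria met; inactive = mean below 10% and not all replicates reach 10%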;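 note: 0% = median of on-plate neutral control wells and 100% = ellipticine 6 µM median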
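Assay system – SV40-immortalized XiGFP fibroblast cells, line 68-5-11 · Buffer or medium – DMEM supplemented with 5-aza-dC as sensitizing agent · Dosing – one concentration, pinned · Benchmarks – positive control ellipticine, 6 µM final · Times – 3 days compound exposure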
Vif imaging: HIV Vif self-association inhibitors, primary screen, imaging, HEK293T, single point; HEK293T cells, Vif self-association by quenched fluorescence, 24 h; inhibition, % at 7.49 µM; 340,000 tested, 0.35% active; AID 602346, 2012; in the data active = inhibition above about 50%, passing the limit was not always enough; inconclusive = no clear call, values can overlap the other calls; inactive = below about 31%
Wnt bcat act: Wnt/beta-catenin pathway activators, primary screen, cell-based, plate reader, single point | Wnt/beta-catenin reporter cell assay, activator | activation, % at 9.35 µM | 300,000 tested, 1.2% active; in the data active = activation above about 30%, passing the limit was not always enough; inconclusive = no clear call, values can overlap the other calls;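 note: 0% = neutral control wells and 100% = positive control wells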
esBAF inh: Bmi1 luciferase reporter increase in mESCs, primary screen, esBAF inhibitor project, mouse ES cells, Bmi1 luciferase knock-in, single point; reporter increase, % at 12.5 µM; 350,000 tested, 2% active; 24 h; 100% = twice the neutral-well signal; in the data active = activation above about 40%; inconclusive = no clear call, values can overlap the other calls;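 note: 0% = median of the plate's neutral control wells and 100% = double that signal; a rise in the Bmi1 reporter signal indicates esBAF inhibition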
Starred values were filed as active, the others as inactive; u = inconclusive; x = no result shown. An excerpt weighted towards active compounds, which were near 2.6% of everything screened.

SMILES	MITF act	Xi reactivation	Vif imaging	Wnt bcat act	esBAF inh
O=C(Nn1c(SCc2cccc([N+](=O)[O-])c2)nc2ccccc2c1=O)c1ccccc1	24.8	-0.1	22.6	43.4*	x
CCC(=O)N1CC(=O)N2[C@H](C1)[C@H](c1ccc(C#Cc3cccc(OC)c3)cc1)[C@@H]2CO	x	0.1	x	x	x
O=C(COC(=O)c1cc(S(=O)(=O)N2CCOCC2)ccc1O)NCc1ccc2c(c1)OCO2	-0.1	0.2	0.4	17.0	-5.7
C[C@H](CO)N1C[C@H](C)[C@H](CN(C)CC2CC2)Oc2ccc(NC(=O)Cc3ccccc3)cc2C1=O	x	0.0	x	x	-0.8
COc1ccccc1N1CCN(c2cc(N3CCCC3)nc(C)n2)CC1	11.1	x	-4.1	x	0.8
O=C(Nc1cc(F)c(Br)cc1F)c1ccc(Cl)cc1	75.1	0.2	9.3	49.0*	x
O=C1c2cccc3c([N+](=O)[O-])ccc(c23)C(=O)N1c1nccs1	-58.7	x	67.0*	x	-17.2
CCCCn1c(-c2ccoc2C)n[nH]c1=S	x	x	9.9	43.2*	7.4
CN1C(=O)c2cc(NC(=O)C3CC3)ccc2OC[C@@H]2O[C@H](CC(=O)NCc3ccccc3F)CC[C@@H]21	x	0.1	x	x	x
CO[C@H]1CC[C@H]2CCOc3ccc(C#N)cc3C(=O)N(C)C[C@H](C)C(=O)N(C)C[C@@H]1O2	x	0.0	x	x	3.7
O=C(COc1ccc2ccccc2c1)Nc1nc2ccccc2[nH]1	-0.7	x	24.5	x	-8.0
O=C(Nc1ccccc1C(=O)N1CCCCCC1)c1ccccc1	-8.0	0.0	70.8*	0.7	x
Cc1cc(C(=O)CN2C(=O)NC(CC(C)C)C2=O)c(C)n1C1CC1 (configuration not stated)	29.3	0.3	11.2	5.1	43.1*
COc1ccccc1C1CC(c2ccc(Br)cc2)=NN1C(=O)c1cccnc1 (configuration not stated)	-23.5	0.0	0.7	-9.6	x
c1ccc(COc2ccc3nocc3c2)cc1	117.2*	0.1	x	32.4*	103.9*
OC[C@H]1O[C@@H](n2cnc3c(NC4CCCC4)ncnc32)[C@H](O)[C@@H]1O	16.9	0.0	67.1*	0.5	-1.6
COCC(=O)Nc1ccc2c(c1)[C@H]1C[C@@H](CC(=O)NCc3ccncc3)O[C@@H](CO)[C@H]1O2	x	0.2	x	x	5.9
O=C(Nc1ccc2c(c1)[C@@H]1C[C@@H](CC(=O)N3CCCCC3)O[C@@H](CO)[C@@H]1O2)C1CCOCC1	x	0.0	x	x	-0.2
O=C(Nc1nc(-c2ccc(Cl)cc2)cs1)C1=COCCO1	98.6*	-0.1	-4.6	-2.1	x
CNc1nc2c(-c3ccc(Cl)cc3)nnn2c2ccccc12	-14.4	0.0	12.9	-6.1	6.9
O=C(Nc1cccc2cccnc12)c1cccc2ccccc12	9.5	x	4.4	-1.7	0.4
CC1(Cc2cc(Cl)ccc2C(F)(F)F)C(=O)Nc2ccc(S(=O)(=O)NC3CCCCC3)cc21 (configuration not stated)	x	-0.1	70.1*	-2.3	4.4
CC[n+]1c(/C=C/c2ccc(N(C)C)cc2)ccc2ccccc21	-88.3	0.0	-1.2	x	x
CCOc1cccc(/C=C/c2ccc3cccc(O)c3n2)c1OC	9.9	1.5	2.0	39.9*	34.3
Cc1ccc(-c2noc(CSc3ccccc3)n2)cc1	102.2*	x	-4.4	51.7*	-0.5
SMILES	MITF act	Xi reactivation	Vif imaging	Wnt bcat act	esBAF inh
O=C(/C=C/c1nc2ccccc2s1)N1CCCCCC1	100.4*	0.0	3.6	10.2	32.4
Cc1ccc(NC(=O)c2ccc(OCC3CCCO3)cc2)c(C)c1 (configuration not stated)	-99.1	0.0	1.4	x	x
Cc1cc(C(=O)Cn2nc(C(=O)O)c3ccccc3c2=O)c(C)n1CC(F)(F)F	u	0.0	-0.8	-1.8	43.6*
COc1ccc(CN(C)C[C@H]2Oc3ccc(NC(=O)Cc4cn(C)c5ccccc45)cc3CC(=O)N([C@H](C)CO)C[C@@H]2C)cc1	x	0.3	x	x	x
CCNC(=O)Nc1ccc2c(c1)C(=O)N(C)[C@@H]1CC[C@@H](CC(=O)NCc3ccccc3F)O[C@H]1CO2	x	0.5	x	x	-5.8
C[C@H](CO)N1C[C@H](C)[C@@H](CN(C)S(=O)(=O)c2ccc(Cl)cc2)OCCCC[C@H](C)Oc2ccc(N(C)C)cc2C1=O	x	-0.6	x	x	-4.9
Clc1ccc(Cc2noc(-c3cccs3)n2)cc1	112.2*	x	2.8	x	63.4*
